The target of test [1] is T1, Androgen receptor (Homo sapiens, UniProt P10275).
T1 sequence (P10275 whole entry): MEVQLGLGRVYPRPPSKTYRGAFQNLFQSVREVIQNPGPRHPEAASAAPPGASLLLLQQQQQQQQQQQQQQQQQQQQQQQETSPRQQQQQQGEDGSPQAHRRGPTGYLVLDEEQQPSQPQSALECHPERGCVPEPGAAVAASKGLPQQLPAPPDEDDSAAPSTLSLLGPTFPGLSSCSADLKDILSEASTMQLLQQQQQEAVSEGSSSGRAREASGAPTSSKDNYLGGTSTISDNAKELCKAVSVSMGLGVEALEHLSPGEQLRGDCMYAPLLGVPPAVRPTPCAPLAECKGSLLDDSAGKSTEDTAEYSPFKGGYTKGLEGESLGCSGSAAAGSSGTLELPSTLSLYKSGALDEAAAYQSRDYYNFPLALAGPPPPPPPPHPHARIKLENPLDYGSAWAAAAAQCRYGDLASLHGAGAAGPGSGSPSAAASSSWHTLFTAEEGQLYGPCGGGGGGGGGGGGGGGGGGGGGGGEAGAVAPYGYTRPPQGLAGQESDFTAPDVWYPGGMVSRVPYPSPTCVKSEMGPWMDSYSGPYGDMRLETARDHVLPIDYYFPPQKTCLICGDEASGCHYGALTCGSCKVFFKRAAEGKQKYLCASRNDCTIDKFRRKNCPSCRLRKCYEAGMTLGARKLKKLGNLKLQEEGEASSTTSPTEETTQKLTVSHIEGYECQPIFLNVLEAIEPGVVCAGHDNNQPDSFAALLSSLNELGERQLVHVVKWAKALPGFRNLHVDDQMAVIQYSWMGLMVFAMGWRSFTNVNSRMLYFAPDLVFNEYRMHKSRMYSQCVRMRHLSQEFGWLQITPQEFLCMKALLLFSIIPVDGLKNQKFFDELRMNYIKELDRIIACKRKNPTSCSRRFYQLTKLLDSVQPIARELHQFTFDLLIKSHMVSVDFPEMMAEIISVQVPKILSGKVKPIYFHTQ
The test is described as follows: Displacement of [3H]R1881 from wild type human androgen receptor expressed in COS-1 cells co-transfected with pSG5 after 2 hrs by scintillation assay.

Test [2] addresses Luciferin 4-monooxygenase (Photinus pyralis) (UniProt P08659). Description: Inhibition of Photinus pyralis recombinant luciferase at 10 uM incubated for 20 mins. The procedure, abridged: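 Purified firefly luciferase diluted to 0.1 μg/mL in 1x Reporter Lysis Buffer, with compound added from ethanol stocks (10⁻³–10⁻⁷ mol/L dilutions) in triplicate. Incubated 20 min at rt, then luciferase substrate added and luminescence read. Blank (lysis buffer) and ethanol-vehicle controls were included.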

Test [3] deals with T2, Androgen receptor (Homo sapiens) (UniProt P10275).
T2 sequence (whole entry): T1 sequence (P10275 whole entry)
Description: Agonist activity at wild type human androgen receptor expressed in COS-1 cells co-transfected with pSG5 assessed as effect on testosterone induced luciferase activity at 10 uM after 18 hrs relative untreated control. In kind it is functional, cell-based.

These results are taken from ChEMBL document CHEMBL2157978, “Design, synthesis, and biological evaluation of nonsteroidal cycloalkane[d]isoxazole-containing androgen receptor modulators” (J Med Chem, 2012).

Calls of active or inactive are those of the source. The rule behind the calls is not given here.

Sequence of Luciferin 4-monooxygenase (Photinus pyralis) (P08659 whole entry): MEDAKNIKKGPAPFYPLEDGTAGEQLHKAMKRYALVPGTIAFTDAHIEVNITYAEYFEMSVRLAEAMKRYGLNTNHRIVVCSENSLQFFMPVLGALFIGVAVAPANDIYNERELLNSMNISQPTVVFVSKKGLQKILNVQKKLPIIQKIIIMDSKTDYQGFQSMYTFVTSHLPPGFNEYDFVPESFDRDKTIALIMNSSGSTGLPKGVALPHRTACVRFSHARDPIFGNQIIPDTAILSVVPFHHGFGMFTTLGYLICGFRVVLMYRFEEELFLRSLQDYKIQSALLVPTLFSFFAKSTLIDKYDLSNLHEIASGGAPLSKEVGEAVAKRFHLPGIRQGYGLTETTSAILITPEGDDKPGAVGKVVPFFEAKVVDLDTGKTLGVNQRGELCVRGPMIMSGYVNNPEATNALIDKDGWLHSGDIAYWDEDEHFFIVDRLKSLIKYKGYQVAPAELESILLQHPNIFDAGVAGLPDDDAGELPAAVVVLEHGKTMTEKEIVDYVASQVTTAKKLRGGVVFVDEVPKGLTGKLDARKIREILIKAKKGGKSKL

On to `N#Cc1cccc(C2=NOC3CCCCC23)c1C(F)(F)F` (cis isomer) [listing 1 of 2 here], for which the IC50 in test [1] is 79.4 nM. This counts as double-digit nanomolar.

As to `Fc1ccc(C2=NOC3CCCCCCC23)c(C(F)(F)F)c1` (cis isomer; 8g), in test [2], the inhibition result was “inactive”. Moreover, in test [3], the result was inactive.

In test [1], `N#Cc1ccc(C2=NOC3CCCCCC23)c(C(F)(F)F)c1` (stereo not given) [listing 1 of 2 here] gave an IC50 of 1150 nM.

As for `N#Cc1ccc(C2=NOC3CCCCCC23)c(C(F)(F)F)c1` (cis isomer) [listing 1 of 2 here], the inhibition result in test [2] was “inactive”. The result in test [3] was inactive.

Molecule `Fc1ccc(C2=NOC3CCCCC23)c(C(F)(F)F)c1` (cis isomer) [listing 1 of 2 here] showed an IC50 in test [1] of 1150 nM.

For the molecule `c1ccc2c(C3=NOC4CCCCC34)cccc2c1` (cis isomer), the inhibition entry in test [2] was “inactive”. For the same molecule, in test [3], the outcome was inactive.

For `Fc1ccc(C2=NOC3CCCC23)c(C(F)(F)F)c1` (cis isomer; cis), the inhibition entry in test [2] is “inactive”. Further, the result in test [3] was inactive.

Turning to `O=[N+]([O-])c1ccc(C2=NOC3CCCCCCC23)c(C(F)(F)F)c1` (cis isomer) [listing 1 of 2 here], the inhibition result in test [2] is “inactive”. Further, the result in test [3] was inactive.

Consider `N#Cc1ccc(C2=NOC3CCCCC23)c(C(F)(F)F)c1` (stereo not given) [listing 1 of 2 here], for which, in test [2], the inhibition entry is “inactive”. In addition, the outcome in test [3] was inactive.

For the molecule `Clc1ccccc1C1=NOC2CCCCC12` (stereo not given), the inhibition result in test [2] was “inactive”. Moreover, the outcome in test [3] was inactive.

As to `c1ccc(C2=NOC3CCCCC23)cc1` (stereo not given), the inhibition result in test [2] was “inactive”. The outcome in test [3] was inactive.

For `Fc1ccc(C2=NOC3CCCC23)c(C(F)(F)F)c1` (cis isomer; 5g) [listing 1 of 2 here], the inhibition result in test [2] is “inactive”. Also, the result in test [3] was inactive.

`O=[N+]([O-])c1ccc(C2=NOC3CCCCCCC23)c(C(F)(F)F)c1` (stereo not given) [listing 1 of 2 here]: the inhibition entry in test [2] was “inactive”. Besides, in test [3], the result was inactive.

With `Clc1cccc(C2=NOC3CCCCC23)c1` (cis isomer; cis), the inhibition result in test [2] is “inactive”. Moreover, the result in test [3] was inactive.

Take `Fc1ccc(C2=NOC3CCCCC23)c(C(F)(F)F)c1` (stereo not given) [listing 1 of 2 here]: the inhibition result in test [2] is “inactive”. Also, in test [3], the result was inactive.

Regarding `N#Cc1ccc(C2=NOC3CCCCC23)c(C(F)(F)F)c1` (stereo not given) [listing 2 of 2 here], the IC50 in test [1] was 1150 nM.

With `N#Cc1cccc(C2=NOC3CCCCC23)c1C(F)(F)F` (stereo not given) [listing 1 of 2 here], in test [1], the IC50 is 64.6 nM.

As to `N#Cc1ccc(C2=NOC3CCCCCC23)c(C(F)(F)F)c1` (cis isomer) [listing 2 of 2 here], the IC50 in test [1] was 1000 nM. Against the preceding molecule, the IC50 is about 15-fold higher.

In turn, `Fc1ccc(C2=NOC3CCCC23)c(C(F)(F)F)c1` (cis isomer; 5g) [listing 2 of 2 here] had an IC50 in test [1] of 1350 nM. The IC50 values of the last two molecules are within 1.5-fold of each other.

`N#Cc1ccc(C2=NOC3CCCCCCC23)c(C(F)(F)F)c1` (stereo not given) [listing 1 of 2 here]: the inhibition entry in test [2] was “inactive”. Besides, the result in test [3] was inactive.

Turning to `N#Cc1ccc(C2=NOC3CCCCC23)c(C(F)(F)F)c1` (cis isomer), the inhibition entry in test [2] was “inactive”. For the same molecule, in test [3], the result was inactive.

`O=[N+]([O-])c1ccc(C2=NOC3CCCCCCC23)c(C(F)(F)F)c1` (cis isomer) [listing 2 of 2 here] showed an IC50 in test [1] of 741 nM.

Consider `N#Cc1ccc(C2=NOC3CCCCCCC23)c(C(F)(F)F)c1` (cis isomer) [listing 1 of 2 here], for which the inhibition result in test [2] was “inactive”. Besides, the outcome in test [3] was inactive.

As to `Clc1ccc(C2=NOC3CCCCC23)cc1` (cis isomer), the inhibition entry in test [2] was “inactive”. For the same molecule, the outcome in test [3] was inactive.

In the case of `Clc1ccccc1C1=NOC2CCCCC12` (cis isomer), the inhibition entry in test [2] is “inactive”. For the same molecule, in test [3], the result was inactive.

Consider `Clc1cccc(C2=NOC3CCCCC23)c1` (cis isomer; 6n), for which the inhibition result in test [2] is “inactive”. In addition, the outcome in test [3] was inactive.

The molecule `Fc1ccc(C2=NOC3CCCCCCC23)cc1C(F)(F)F` (cis isomer; cis) [listing 1 of 2 here] had an IC50 in test [1] of 2820 nM.

For the molecule `Fc1ccc(C2=NOC3CCCCCCC23)cc1C(F)(F)F` (cis isomer; cis) [listing 2 of 2 here], in test [2], the inhibition result was “inactive”. Also, the outcome in test [3] was inactive.

For `Fc1ccc(C2=NOC3CCCCC23)cc1` (stereo not given), the inhibition result in test [2] was “inactive”. Besides, in test [3], the outcome was inactive.

`Fc1cccc(C2=NOC3CCCCC23)c1` (racemic): the inhibition result in test [2] is “inactive”. In addition, in test [3], the result was inactive.

Consider `N#Cc1ccc(C2=NOC3CCCCCCC23)c(C(F)(F)F)c1` (stereo not given) [listing 2 of 2 here], for which the IC50 in test [1] was 2000 nM.

In test [1], `O=[N+]([O-])c1ccc(C2=NOC3CCCCCCC23)c(C(F)(F)F)c1` (stereo not given) [listing 2 of 2 here] had an IC50 of 776 nM.

For `Fc1ccccc1C1=NOC2CCCCC12` (stereo not given), the inhibition entry in test [2] was “inactive”. The result in test [3] was inactive.

For `COc1ccc(C2=NOC3CCCCC23)cc1` (cis isomer), in test [2], the inhibition entry was “inactive”. Besides, the result in test [3] was inactive.

For the molecule `N#Cc1ccc(C2=NOC3CCCCCCC23)c(C(F)(F)F)c1` (cis isomer) [listing 2 of 2 here], the IC50 in test [1] was 646 nM.

Regarding `COc1ccc(C2=NOC3CCCCC23)cc1` (stereo not given), the inhibition entry in test [2] is “inactive”. The outcome in test [3] was inactive.

With `Clc1ccc(C2=NOC3CCCCC23)cc1` (stereo not given), in test [2], the inhibition entry is “inactive”. The result in test [3] was inactive.

Take `COc1cccc(C2=NOC3CCCCC23)c1` (stereo not given): the inhibition entry in test [2] is “inactive”. Moreover, the outcome in test [3] was inactive.

On to `Fc1ccc(C2=NOC3CCCCCCC23)c(C(F)(F)F)c1` (cis isomer; cis), for which, in test [2], the inhibition result was “inactive”. The result in test [3] was inactive.

For the molecule `Fc1ccc(C2=NOC3CCCCCCC23)cc1C(F)(F)F` (cis isomer; 8f) [listing 1 of 2 here], the IC50 in test [1] is 5890 nM.

As to `Fc1ccc(C2=NOC3CCCCCCC23)cc1C(F)(F)F` (cis isomer; 8f) [listing 2 of 2 here], the inhibition entry in test [2] was “inactive”. In test [3], the outcome was inactive.

`Fc1ccc(C2=NOC3CCCCC23)c(C(F)(F)F)c1` (stereo not given) [listing 2 of 2 here] gave a half-maximal inhibitory concentration (IC50) in test [1] of 977 nM.

Turning to `c1ccc2c(C3=NOC4CCCCC34)cccc2c1` (stereo not given), the inhibition entry in test [2] is “inactive”. The outcome in test [3] was inactive.

Take `N#Cc1ccc(C2=NOC3CCCCC23)cc1` (stereo not given): the inhibition entry in test [2] is “inactive”. The outcome in test [3] was inactive.

Consider `Fc1ccc(C2=NOC3CCCCC23)c(C(F)(F)F)c1` (cis isomer) [listing 2 of 2 here], for which the inhibition result in test [2] is “inactive”. Moreover, the outcome in test [3] was inactive.

As to `N#Cc1cccc(C2=NOC3CCCCC23)c1C(F)(F)F` (cis isomer) [listing 2 of 2 here], the inhibition result in test [2] is “inactive”. In addition, the outcome in test [3] was inactive.

Regarding `N#Cc1ccc(C2=NOC3CCCCCC23)c(C(F)(F)F)c1` (stereo not given) [listing 2 of 2 here], the inhibition result in test [2] is “inactive”. Further, the result in test [3] was inactive.

In the case of `O=[N+]([O-])c1ccc(C2=NOC3CCCCC23)cc1` (racemic), the inhibition entry in test [2] is “inactive”. The result in test [3] was inactive.

With `COc1ccccc1C1=NOC2CCCCC12` (racemic), the inhibition result in test [2] is “inactive”. The result in test [3] was inactive.

As to `c1ccc(C2=NOC3CCCCC23)cc1` (cis isomer), in test [2], the inhibition entry was “inactive”. Besides, the result in test [3] was inactive.

`Fc1ccc(C2=NOC3CCCCC23)cc1` (cis isomer): in test [2], the inhibition result is “inactive”. Besides, in test [3], the result was inactive.

On to `N#Cc1cccc(C2=NOC3CCCCC23)c1C(F)(F)F` (stereo not given) [listing 2 of 2 here], for which the inhibition result in test [2] is “inactive”. Also, in test [3], the result was inactive.
